Active and inactive are the calls of the source. The rule behind the calls is not given here.
How the values were obtained:
[1] = biological target: T1, von Hippel-Lindau disease tumor suppressor/Bromodomain-containing protein 7 (Homo sapiens) (UniProt Q9NPI1+P40337); experiment: PROTAC activity at VHL/BRD7 in human Ri-1 cells assessed as remaining BRD7 protein level at 100 nM incubated for 24 hrs by Western blot analysis relative to control; format: cell-based
How it was run: (§1)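 Ri-1 cells exposed to compound for the stated time before harvest; BRD9, BRD7 and β-actin measured by Western blot, band intensities quantified and set against DMSO-treated control.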

[2] = Stability in mouse plasma at 10 uM measured upto 180 mins by UPLC-MS/MS analysis; format: ADME, cell-free; details: 3 h
[3] = biological target: T1, von Hippel-Lindau disease tumor suppressor/Bromodomain-containing protein 7 (Homo sapiens); experiment: PROTAC activity at VHL/BRD7 in human Ri-1 cells assessed as remaining BRD7 protein level at 1 uM incubated for 8 hrs by Western blot analysis relative to control; format: cell-based
[4] = biological target: T2, von Hippel-Lindau disease tumor suppressor/Bromodomain-containing protein 9 (Homo sapiens) (UniProt Q9H8M2+P40337); experiment: PROTAC activity at VHL/BRD9 in human Ri-1 cells assessed as remaining BRD9 protein level at 10 nM incubated for 1 hrs by Western blot analysis relative to control; format: cell-based; how it was run: as §1
T2 sequence (P40337 whole entry, looked up): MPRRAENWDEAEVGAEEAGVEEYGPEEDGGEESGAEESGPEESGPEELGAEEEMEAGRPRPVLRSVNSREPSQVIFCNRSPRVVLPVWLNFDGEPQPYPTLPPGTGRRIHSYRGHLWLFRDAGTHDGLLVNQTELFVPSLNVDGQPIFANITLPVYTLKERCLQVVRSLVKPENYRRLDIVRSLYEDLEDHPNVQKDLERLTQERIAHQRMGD
T2 sequence (Q9H8M2 whole entry, looked up): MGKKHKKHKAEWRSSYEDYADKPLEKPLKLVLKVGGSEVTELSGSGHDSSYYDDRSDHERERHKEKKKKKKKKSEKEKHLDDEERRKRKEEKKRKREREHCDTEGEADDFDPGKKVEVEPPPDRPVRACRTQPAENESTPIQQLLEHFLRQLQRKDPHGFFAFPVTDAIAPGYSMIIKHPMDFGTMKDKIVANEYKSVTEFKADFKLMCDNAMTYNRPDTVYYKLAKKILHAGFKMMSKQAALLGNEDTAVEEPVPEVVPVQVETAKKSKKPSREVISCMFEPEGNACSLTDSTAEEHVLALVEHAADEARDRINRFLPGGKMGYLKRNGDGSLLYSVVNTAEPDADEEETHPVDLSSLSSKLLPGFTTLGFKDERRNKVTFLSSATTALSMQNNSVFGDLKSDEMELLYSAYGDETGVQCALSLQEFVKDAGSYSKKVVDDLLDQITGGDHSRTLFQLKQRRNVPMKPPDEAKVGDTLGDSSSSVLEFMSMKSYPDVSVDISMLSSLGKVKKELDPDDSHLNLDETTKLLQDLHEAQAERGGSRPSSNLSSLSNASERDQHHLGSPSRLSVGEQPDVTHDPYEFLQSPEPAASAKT

[5] = Stability in human liver microsomes at 0.5 uM measured upto 30 mins in the presence of NADPH; format: ADME, Microsome; details: 0.5 h
[6] = biological target: T2, von Hippel-Lindau disease tumor suppressor/Bromodomain-containing protein 9 (Homo sapiens); experiment: PROTAC activity at VHL/BRD9 in human Ri-1 cells assessed as remaining BRD9 protein level at 10 nM incubated for 30 mins by Western blot analysis relative to control; format: cell-based; how it was run: as §1
[7] = biological target: T2, von Hippel-Lindau disease tumor suppressor/Bromodomain-containing protein 9 (Homo sapiens); experiment: PROTAC activity at VHL/BRD9 in human Ri-1 cells assessed as remaining BRD9 protein level at 100 nM incubated for 30 mins by Western blot analysis relative to control; format: cell-based; how it was run: as §1
[8] = biological target: T2, von Hippel-Lindau disease tumor suppressor/Bromodomain-containing protein 9 (Homo sapiens); experiment: PROTAC activity at VHL/BRD9 in human Ri-1 cells assessed as remaining BRD9 protein level at 100 nM incubated for 4 hrs by Western blot analysis relative to control; format: cell-based; how it was run: as §1
[9] = biological target: T1, von Hippel-Lindau disease tumor suppressor/Bromodomain-containing protein 7 (Homo sapiens); experiment: PROTAC activity at VHL/BRD7 in human Ri-1 cells assessed as remaining BRD7 protein level at 1 uM incubated for 2 hrs by Western blot analysis relative to control; format: cell-based
[10] = biological target: T1, von Hippel-Lindau disease tumor suppressor/Bromodomain-containing protein 7 (Homo sapiens); experiment: PROTAC activity at VHL/BRD7 in human Ri-1 cells assessed as remaining BRD7 protein level at 10 nM incubated for 30 mins by Western blot analysis relative to control; format: cell-based
[11] = biological target: T2, von Hippel-Lindau disease tumor suppressor/Bromodomain-containing protein 9 (Homo sapiens); experiment: PROTAC activity at VHL/BRD9 in human Ri-1 cells assessed as remaining BRD9 protein level at 1 uM incubated for 2 hrs by Western blot analysis relative to control; format: cell-based; how it was run: as §1
[12] = biological target: T2, von Hippel-Lindau disease tumor suppressor/Bromodomain-containing protein 9 (Homo sapiens); experiment: PROTAC activity at VHL/BRD9 in human Ri-1 cells assessed as remaining BRD9 protein level at 1 nM incubated for 2 hrs by Western blot analysis relative to control; format: cell-based; how it was run: as §1
[13] = biological target: T1, von Hippel-Lindau disease tumor suppressor/Bromodomain-containing protein 7 (Homo sapiens); experiment: PROTAC activity at VHL/BRD7 in human Ri-1 cells assessed as remaining BRD7 protein level at 100 nM incubated for 30 mins by Western blot analysis relative to control; format: cell-based; how it was run: as §1
[14] = biological target: T2, von Hippel-Lindau disease tumor suppressor/Bromodomain-containing protein 9 (Homo sapiens); experiment: PROTAC activity at VHL/HiBiT-tagged BRD9 expressed in HEK293 assessed as BRD9 ubiquitination at 1 uM measured upto 60 mins by NanoBRET assay; format: cell-based
[15] = Stability in CD-1 mouse liver microsomes at 0.5 uM measured upto 30 mins in the presence of NADPH; format: ADME, Microsome; details: 0.5 h
[16] = biological target: T2, von Hippel-Lindau disease tumor suppressor/Bromodomain-containing protein 9 (Homo sapiens); experiment: PROTAC activity at VHL/BRD9 in human Ri-1 cells assessed as remaining BRD9 protein level at 100 nM incubated for 2 hrs by Western blot analysis relative to control; format: cell-based; how it was run: as §1
[17] = biological target: T2, von Hippel-Lindau disease tumor suppressor/Bromodomain-containing protein 9 (Homo sapiens); experiment: PROTAC activity at VHL/BRD9 in human Ri-1 cells assessed as remaining BRD9 protein level at 100 nM incubated for 24 hrs by Western blot analysis relative to control; format: cell-based; how it was run: as §1
[18] = biological target: T1, von Hippel-Lindau disease tumor suppressor/Bromodomain-containing protein 7 (Homo sapiens); experiment: PROTAC activity at VHL/HiBiT-tagged BRD7 expressed in HEK293 assessed as BRD7 ubiquitination at 1 uM measured upto 60 mins by NanoBRET assay; format: cell-based
[19] = biological target: T1, von Hippel-Lindau disease tumor suppressor/Bromodomain-containing protein 7 (Homo sapiens); experiment: PROTAC activity at VHL/BRD7 in human Ri-1 cells assessed as remaining BRD7 protein level at 10 nM incubated for 24 hrs by Western blot analysis relative to control; format: cell-based
[20] = biological target: T2, von Hippel-Lindau disease tumor suppressor/Bromodomain-containing protein 9 (Homo sapiens); experiment: PROTAC activity at VHL/BRD9 in human Ri-1 cells assessed as BRD9 protein degradation at 100 nM incubated for 4 hrs by MS proteomics analysis; format: cell-based
How it was run: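 RI-1 cells treated in triplicate with compound (100 nM) or DMSO for 4 h; whole-cell proteome quantified by MS (6273 proteins), fold change versus control with t-test P-values.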

[21] = biological target: T2, von Hippel-Lindau disease tumor suppressor/Bromodomain-containing protein 9 (Homo sapiens); experiment: PROTAC activity at VHL/BRD9 in human Ri-1 cells assessed as maximal degradation by Western blot analysis relative to control; format: cell-based; how it was run: as §1
[22] = biological target: T1, von Hippel-Lindau disease tumor suppressor/Bromodomain-containing protein 7 (Homo sapiens); experiment: PROTAC activity at VHL/BRD7 in human Ri-1 cells assessed as BRD7 protein degradation in the presence of MLN4924 by Western blot analysis; format: cell-based
[23] = biological target: T1, von Hippel-Lindau disease tumor suppressor/Bromodomain-containing protein 7 (Homo sapiens); experiment: PROTAC activity at VHL/BRD7 in human Ri-1 cells assessed as remaining BRD7 protein level at 10 nM incubated for 48 hrs by Western blot analysis relative to control; format: cell-based; how it was run: as §1
[24] = biological target: T2, von Hippel-Lindau disease tumor suppressor/Bromodomain-containing protein 9 (Homo sapiens); experiment: PROTAC activity at VHL/BRD9 in human Ri-1 cells assessed as remaining BRD9 protein level at 100 nM incubated for 8 hrs by Western blot analysis relative to control; format: cell-based; how it was run: as §1
[25] = biological target: Von Hippel-Lindau disease tumor suppressor/Elongin B/Elongin C (Homo sapiens) (UniProt P40337+Q15370+Q15369); experiment: Co-operative binding affinity to 6His-tagged human VHL/ElonginC/ElonginB expressed in Escherichia coli BL21 (DE3) cells assessed as maximal intensity in the presence of BRD9-BD as complex with compound incubated for 1 hrs by AlphaLISA proximity assay
Chain of Von Hippel-Lindau disease tumor suppressor/Elongin B/Elongin C (Homo sapiens) (P40337 whole entry, looked up): as the sequence (P40337 whole entry, looked up) above
Chain of Von Hippel-Lindau disease tumor suppressor/Elongin B/Elongin C (Homo sapiens) (Q15369 whole entry, looked up): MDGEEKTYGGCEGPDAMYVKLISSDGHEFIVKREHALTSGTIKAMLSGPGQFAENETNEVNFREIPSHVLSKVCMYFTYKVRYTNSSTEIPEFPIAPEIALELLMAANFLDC
Chain of Von Hippel-Lindau disease tumor suppressor/Elongin B/Elongin C (Homo sapiens) (Q15370 whole entry, looked up): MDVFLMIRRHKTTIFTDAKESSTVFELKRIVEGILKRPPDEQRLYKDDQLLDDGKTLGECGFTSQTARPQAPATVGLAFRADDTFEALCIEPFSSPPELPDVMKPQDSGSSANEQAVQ

[26] = biological target: T1, von Hippel-Lindau disease tumor suppressor/Bromodomain-containing protein 7 (Homo sapiens); experiment: PROTAC activity at VHL/BRD7 in human Ri-1 cells assessed as maximal degradation by Western blot analysis relative to control; format: cell-based
[27] = biological target: T2, von Hippel-Lindau disease tumor suppressor/Bromodomain-containing protein 9 (Homo sapiens); experiment: PROTAC activity at VHL/BRD9 in human Ri-1 cells assessed as BRD9 protein degradation at 100 nM pre-incubated for 30 mins with VH298 followed by compound addition and measured after 4 hrs by Western blot analysis; format: cell-based
[28] = biological target: T2, von Hippel-Lindau disease tumor suppressor/Bromodomain-containing protein 9 (Homo sapiens); experiment: PROTAC activity at VHL/BRD9 in human Ri-1 cells assessed as remaining BRD9 protein level at 100 nM incubated for 48 hrs by Western blot analysis relative to control; format: cell-based; how it was run: as §1
[29] = biological target: T2, von Hippel-Lindau disease tumor suppressor/Bromodomain-containing protein 9 (Homo sapiens); experiment: PROTAC activity at VHL/BRD9 in human Ri-1 cells assessed as BRD9 protein degradation in the presence of MG132 by Western blot analysis; format: cell-based; how it was run: as §1
[30] = biological target: T1, von Hippel-Lindau disease tumor suppressor/Bromodomain-containing protein 7 (Homo sapiens); experiment: PROTAC activity at VHL/BRD7 in human Ri-1 cells assessed as remaining BRD7 protein level at 1 nM incubated for 2 hrs by Western blot analysis relative to control; format: cell-based
[31] = biological target: T1, von Hippel-Lindau disease tumor suppressor/Bromodomain-containing protein 7 (Homo sapiens); experiment: PROTAC activity at VHL/BRD7 in human Ri-1 cells assessed as remaining BRD7 protein level at 10 nM incubated for 1 hrs by Western blot analysis relative to control; format: cell-based
[32] = biological target: T1, von Hippel-Lindau disease tumor suppressor/Bromodomain-containing protein 7 (Homo sapiens); experiment: PROTAC activity at VHL/BRD7 in human Ri-1 cells assessed as remaining BRD7 protein level at 100 nM incubated for 1 hrs by Western blot analysis relative to control; format: cell-based; how it was run: as §1

T1 sequence (P40337 whole entry, looked up): as the sequence (P40337 whole entry, looked up) above
T1 sequence (Q9NPI1 whole entry, looked up): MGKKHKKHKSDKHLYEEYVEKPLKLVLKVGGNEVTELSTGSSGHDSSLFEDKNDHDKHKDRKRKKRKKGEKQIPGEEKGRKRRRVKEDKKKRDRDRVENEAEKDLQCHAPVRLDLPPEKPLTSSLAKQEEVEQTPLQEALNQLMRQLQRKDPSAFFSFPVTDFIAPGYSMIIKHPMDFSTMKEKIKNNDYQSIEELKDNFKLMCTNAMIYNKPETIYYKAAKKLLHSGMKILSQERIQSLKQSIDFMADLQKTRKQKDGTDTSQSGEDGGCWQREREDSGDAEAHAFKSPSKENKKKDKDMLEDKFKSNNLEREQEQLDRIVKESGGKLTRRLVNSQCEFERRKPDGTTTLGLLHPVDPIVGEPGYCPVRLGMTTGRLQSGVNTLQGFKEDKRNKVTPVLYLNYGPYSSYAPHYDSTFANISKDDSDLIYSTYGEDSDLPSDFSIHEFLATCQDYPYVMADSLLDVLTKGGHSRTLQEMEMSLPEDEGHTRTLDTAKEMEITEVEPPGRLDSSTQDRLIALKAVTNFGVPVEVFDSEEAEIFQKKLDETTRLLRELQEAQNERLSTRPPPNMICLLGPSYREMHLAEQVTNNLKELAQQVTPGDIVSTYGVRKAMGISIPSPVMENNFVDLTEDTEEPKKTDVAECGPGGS

COc1cc(-c2cn(C)c(=O)c3cnccc23)cc(OC)c1CN1CCN(CCCCCOc2cc(-c3scnc3C)ccc2CNC(=O)[C@@H]2C[C@@H](O)CN2C(=O)[C@@H](NC(=O)C2(F)CC2)C(C)(C)C)CC1
Activity [1]: 4%
Stability [2]: Stable
Activity [3]: 5%
Activity [4]: 64%
Stability [5]: Stable
Activity [6]: 50%
Activity [7]: 48%
Activity [8]: 10%
Activity [9]: 10%
Activity [10]: 70%
Activity [11]: 52%
Activity [12]: 98%
Activity [13]: 40%
Activity [14]: Active
Stability [15]: Stable
Activity [16]: 21%
Activity [17]: 2%
Activity [18]: Active
Activity [19]: 38%
Activity [20]: Active
Emax [21]: > 90%
Activity [22]: inactive
Activity [23]: 12%
Activity [24]: 2%
Activity [25]: 1.47 10^6No_unit
Emax [26]: > 90%
Activity [27]: inactive
Activity [28]: 2%
Activity [29]: inactive
Activity [30]: 92%
Activity [31]: 70%
Activity [32]: 31%

Source: ChEMBL document CHEMBL5260840 (J Med Chem, 2019)
